Experimental findings from ChEMBL document CHEMBL3046450, “Pyrrole- and dihydropyrrole-fused neonicotinoids: design, synthesis, and insecticidal evaluation” (2013) are described below.

Converted amounts (≈) assume the structure as drawn.

Usually LC50 stands for the concentration lethal to half of the exposed cells or organisms.

Assay [1] has as its system Aphis craccivora. Description: Insecticidal activity against Aphis craccivora (cowpea aphid) assessed as mortality at 500 mg/l. It counts as functional. The gist of the method:
(§1)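 Compounds dissolved in DMF, then diluted with water containing Triton X-100 (0.1 mg L−1) to test concentrations of 500.0, 250.0 and 125.0 mg L−1, plus others; mortality of cowpea aphids was scored.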

Assay [2] deals with Aphis craccivora. Description: Insecticidal activity against Aphis craccivora (cowpea aphid) assessed as mortality. It counts as functional. A digest of the protocol: as §1

Take `CCCCOC1C([N+](=O)[O-])=C(N(CC)Cc2ccc(Cl)nc2)N(C)C1(C)O` (stereo unspecified): in the assay on Aphis craccivora [1], the Activity turned out to be 16.4%.
With `CC12OCCOC1C([N+](=O)[O-])=C1N(Cc3ccc(Cl)nc3)CCN12` (stereo unspecified), the Activity in the assay with Aphis craccivora [1] is on record as 100%. For the same molecule, the median lethal concentration (LC50) in the assay on Aphis craccivora [2] came to 10 µg/mL (≈ 28.3 µM).
For `CC12OCCCCOC1C([N+](=O)[O-])=C1N(Cc3ccc(Cl)nc3)CCN12` (stereo unspecified), in that order: 100% and 14.8 µg/mL (≈ 38.9 µM).
As to `CCN(Cc1ccc(Cl)nc1)C1=C([N+](=O)[O-])C(OC)C(C)(O)N1C` (stereo unspecified), the Activity in the assay with Aphis craccivora [1] was 21.6%.
Take `O=[N+]([O-])/N=C1\NCCN1Cc1ccc(Cl)nc1` [IMIDACLOPRID]: the Activity with Aphis craccivora [1] is given as 100%. In the assay with Aphis craccivora [2], the LC50 is 8.9 µg/mL (≈ 34.8 µM).
Turning to `CCCOc1c([N+](=O)[O-])c2n(c1C)CCN2Cc1ccc(Cl)nc1`, the Activity with Aphis craccivora [1] was 100%. For the same molecule, the LC50 in the assay with Aphis craccivora [2] turned out to be 24.5 µg/mL (≈ 69.8 µM).
The matching figures for `CCCCOc1c([N+](=O)[O-])c2n(c1C)CCN2Cc1ccc(Cl)nc1`: 100% and 39.5 µg/mL (≈ 108 µM).
Take `CCOc1c([N+](=O)[O-])c(N(CC)Cc2ccc(Cl)nc2)n(C)c1C`: the Activity in the assay with Aphis craccivora [1] was found to be 84%.
On the same count and under the same terms, for `CCN(Cc1ccc(Cl)nc1)C1=C([N+](=O)[O-])C(OC(C)C)C(C)(O)N1C` (stereo unspecified) the value was 21.2%; for `CCOC1C([N+](=O)[O-])=C(N(CC)Cc2ccc(Cl)nc2)N(C)C1(C)O` (stereo unspecified), 29.7%.
In the case of `COc1c([N+](=O)[O-])c2n(c1C)CCN2Cc1ccc(Cl)nc1`, the Activity in the assay on Aphis craccivora [1] was 100%. Besides, the median lethal concentration (LC50) in the assay with Aphis craccivora [2] was determined as 14.6 µg/mL (≈ 45.2 µM).
On to `CCN(Cc1ccc(Cl)nc1)c1c([N+](=O)[O-])c(OC)c(C)n1C`, for which the Activity in the assay with Aphis craccivora [1] was determined as 91%.
Take `CC1C(=O)C([N+](=O)[O-])=C2N(Cc3ccc(Cl)nc3)CCN21` (stereo unspecified): in the assay with Aphis craccivora [1], the Activity came out at 100%. In the assay with Aphis craccivora [2], the LC50 worked out at 43.5 µg/mL (≈ 141 µM).
Take `CCCCOC1C([N+](=O)[O-])=C2N(Cc3ccc(Cl)nc3)CCN2C1(C)OCCCC` (stereo unspecified): the Activity with Aphis craccivora [1] is 100%. Also, in the assay with Aphis craccivora [2], the LC50 is 3.4 µg/mL (≈ 7.75 µM).
Consider `CCCOc1c([N+](=O)[O-])c(N(CC)Cc2ccc(Cl)nc2)n(C)c1C`, for which the Activity in the assay on Aphis craccivora [1] is 77%.
For the molecule `CCOc1c([N+](=O)[O-])c2n(c1C)CCN2Cc1ccc(Cl)nc1`, in the assay on Aphis craccivora [1], the Activity was 100%. Further, the LC50 with Aphis craccivora [2] stood at 37.3 µg/mL (≈ 111 µM).
For `CC12OCCCOC1C([N+](=O)[O-])=C1N(Cc3ccc(Cl)nc3)CCN12` (stereo unspecified), in that order: 100% and 11.1 µg/mL (≈ 30.3 µM).
Take `CCOC1C([N+](=O)[O-])=C2N(Cc3ccc(Cl)nc3)CCN2C1(C)OCC` (stereo unspecified): the Activity with Aphis craccivora [1] is reported as 100%. Besides, the LC50 in the assay on Aphis craccivora [2] is 0.6 µg/mL (≈ 1.57 µM).
For `CCCOC1C([N+](=O)[O-])=C2N(Cc3ccc(Cl)nc3)CCN2C1(C)OCCC` (stereo unspecified), in that order: 100% and 0.8 µg/mL (≈ 1.95 µM).
Regarding `CCCOC1C([N+](=O)[O-])=C(N(CC)Cc2ccc(Cl)nc2)N(C)C1(C)O` (stereo unspecified), the Activity with Aphis craccivora [1] is listed as 19%.
Take `CC1(O)C(O)C([N+](=O)[O-])=C2N(Cc3ccc(Cl)nc3)CCN21` (stereo unspecified): the Activity in the assay with Aphis craccivora [1] is reported as 100%. In addition, the LC50 with Aphis craccivora [2] was 2 µg/mL (≈ 6.12 µM).
In the case of `COC1C([N+](=O)[O-])=C2N(Cc3ccc(Cl)nc3)CCN2C1(C)OC` (stereo unspecified), the Activity in the assay on Aphis craccivora [1] came out at 100%. Also, in the assay on Aphis craccivora [2], the LC50 stood at 0.7 µg/mL (≈ 1.97 µM).
